Assay results from ChEMBL document CHEMBL3861959, “Synthesis and antiproliferative evaluation of novel 2-(4H-1,2,4-triazole-3-ylthio)acetamide derivatives as inducers of apoptosis in cancer cells” (Eur J Med Chem, 2016).

How the values were obtained:
[1] = Cytotoxicity against human OVCAR5 cells assessed as cell growth at 10^-5 M after 48 hrs by SRB assay relative to control; assay type: functional; settings: OVCAR-5, 48 h, read-out: Activity
Method in brief: (§1)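 NCI single-dose primary screen run under the US NCI protocol. Compounds tested at 10 µM across the 60-cell-line panel, with growth percent reported for each line.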

[2] = Cytotoxicity against human K562 cells assessed as cell growth at 10^-5 M after 48 hrs by SRB assay relative to control; assay type: functional; settings: K562, 48 h, read-out: Activity; method in brief: as §1
[3] = Cytotoxicity against human TK10 cells assessed as cell growth at 10^-5 M after 48 hrs by SRB assay relative to control; assay type: functional; settings: TK-10, 48 h, read-out: Activity
Method in brief: (§2)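 Single-dose NCI 60-cell-line screen run under the US NCI protocol. Compounds tested at 10 µM. Read-out is growth percent for each cell line.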

[4] = Cytotoxicity against human UACC257 cells assessed as cell growth at 10^-5 M after 48 hrs by SRB assay relative to control; assay type: functional; settings: UACC-257, 48 h, read-out: Activity; method in brief: as §2
[5] = Cytotoxicity against human NCI-H460 cells assessed as cell growth at 10^-5 M after 48 hrs by SRB assay relative to control; assay type: functional; settings: NCI-H460, 48 h, read-out: Activity; method in brief: as §1
[6] = Cytotoxicity against human HCT116 cells assessed as cell growth at 10^-5 M after 48 hrs by SRB assay relative to control; assay type: functional; settings: HCT-116, 48 h, read-out: Activity; method in brief: as §1
[7] = Cytotoxicity against human PC3 cells assessed as cell growth at 10^-5 M after 48 hrs by SRB assay relative to control; assay type: functional; settings: PC-3, 48 h, read-out: Activity; method in brief: as §1
[8] = Cytotoxicity against human HL-60(TB) cells assessed as cell growth at 10^-5 M after 48 hrs by SRB assay relative to control; assay type: functional; settings: HL-60, 48 h, read-out: Activity
Method in brief: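 NCI-60 one-dose primary screen run by the US NCI under its protocol. Single concentration of 10 µM across the 60-line human tumour panel, which includes HL-60(TB). Read-out is growth percent for each cell line. Lines reduced to about 32% growth or less are taken forward to full-panel testing over a 5-log dose range.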

[9] = Cytotoxicity against human EKVX cells assessed as cell growth at 10^-5 M after 48 hrs by SRB assay relative to control; assay type: functional; settings: read-out: Activity; method in brief: as §1
[10] = Cytotoxicity against human RXF393 cells assessed as cell growth at 10^-5 M after 48 hrs by SRB assay relative to control; assay type: functional; settings: RXF 393, 48 h, read-out: Activity; method in brief: as §1
[11] = Cytotoxicity against human HCC2998 cells assessed as cell growth at 10^-5 M after 48 hrs by SRB assay relative to control; assay type: functional; settings: HCC 2998, 48 h, read-out: Activity; method in brief: as §1
[12] = Cytotoxicity against human M14 cells assessed as cell growth at 10^-5 M after 48 hrs by SRB assay relative to control; assay type: functional; settings: M14, 48 h, read-out: Activity; method in brief: as §1
[13] = Cytotoxicity against human SF539 cells assessed as cell growth at 10^-5 M after 48 hrs by SRB assay relative to control; assay type: functional; settings: SF-539, 48 h, read-out: Activity; method in brief: as §2
[14] = Cytotoxicity against human A549 cells assessed as cell growth at 10^-5 M after 48 hrs by SRB assay relative to control; assay type: functional; settings: A549, 48 h, read-out: Activity; method in brief: as §1
[15] = Cytotoxicity against human SF295 cells assessed as cell growth at 10^-5 M after 48 hrs by SRB assay relative to control; assay type: functional; settings: SF-295, 48 h, read-out: Activity; method in brief: as §1
[16] = Cytotoxicity against human SK-MEL-5 cells assessed as cell growth at 10^-5 M after 48 hrs by SRB assay relative to control; assay type: functional; settings: SK-MEL-5, 48 h, read-out: Activity; method in brief: as §2
[17] = Cytotoxicity against human NCI-H522 cells assessed as cell growth at 10^-5 M after 48 hrs by SRB assay relative to control; assay type: functional; settings: NCI-H522, 48 h, read-out: Activity; method in brief: as §1
[18] = Cytotoxicity against human OVCAR4 cells assessed as cell growth at 10^-5 M after 48 hrs by SRB assay relative to control; assay type: functional; settings: OVCAR-4, 48 h, read-out: Activity; method in brief: as §1
[19] = Cytotoxicity against human OVCAR8 cells assessed as cell growth at 10^-5 M after 48 hrs by SRB assay relative to control; assay type: functional; settings: OVCAR-8, 48 h, read-out: Activity; method in brief: as §1
[20] = Cytotoxicity against human HOP62 cells assessed as cell growth at 10^-5 M after 48 hrs by SRB assay relative to control; assay type: functional; settings: HOP-62, 48 h, read-out: Activity; method in brief: as §1
[21] = Cytotoxicity against human IGROV1 cells assessed as cell growth at 10^-5 M after 48 hrs by SRB assay relative to control; assay type: functional; settings: IGROV-1, 48 h, read-out: Activity; method in brief: as §1
[22] = Cytotoxicity against human UO31 cells assessed as cell growth at 10^-5 M after 48 hrs by SRB assay relative to control; assay type: functional; settings: UO-31, 48 h, read-out: Activity; method in brief: as §2
[23] = Cytotoxicity against human OVCAR3 cells assessed as cell growth at 10^-5 M after 48 hrs by SRB assay relative to control; assay type: functional; settings: OVCAR-3, 48 h, read-out: Activity; method in brief: as §1
[24] = Cytotoxicity against human Hs 578T cells assessed as cell growth at 10^-5 M after 48 hrs by SRB assay relative to control; assay type: functional; settings: read-out: Activity; method in brief: as §1
[25] = Cytotoxicity against human NCI-H322M cells assessed as cell growth at 10^-5 M after 48 hrs by SRB assay relative to control; assay type: functional; settings: read-out: Activity; method in brief: as §1
[26] = Cytotoxicity against mouse NIH/3T3 cells assessed as decrease in cell survival after 48 hrs by MTT assay; assay type: toxicity, NIH3T3
[27] = Selectivity index, ratio of CC50 for human MT4 cells to EC50 for HIV1 3B; assay type: toxicity, cell-based; settings: read-out: Ratio CC50/EC50
Method in brief: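 HIV-1 IIIB and HIV-2 ROD tested in MT-4 cells by MTT. Serial fivefold dilutions of compound added to triplicate mock- and virus-infected wells. MT-4 cells at 6 × 10^5 cells/mL. Absorbance read at 540/690 nm; median OD of three wells used. CC50 is the concentration reducing mock-infected OD540 by 50%. […]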

[28] = Cytotoxicity against human MOLT4 cells assessed as cell growth at 10^-5 M after 48 hrs by SRB assay relative to control; assay type: functional; settings: MOLT-4, 48 h, read-out: Activity; method in brief: as §1
[29] = Cytotoxicity against human UACC62 cells assessed as cell growth at 10^-5 M after 48 hrs by SRB assay relative to control; assay type: functional; settings: UACC-62, 48 h, read-out: Activity; method in brief: as §2
[30] = Cytotoxicity against human 786-0 cells assessed as cell growth at 10^-5 M after 48 hrs by SRB assay relative to control; assay type: functional; settings: 786-0, 48 h, read-out: Activity; method in brief: as §1
[31] = Cytotoxicity against human NCI-H226 cells assessed as cell growth at 10^-5 M after 48 hrs by SRB assay relative to control; assay type: functional; settings: NCI-H226, 48 h, read-out: Activity; method in brief: as §1
[32] = Cytotoxicity against human HT-29 cells assessed as cell growth at 10^-5 M after 48 hrs by SRB assay relative to control; assay type: functional; settings: HT-29, 48 h, read-out: Activity; method in brief: as §1

Cc1ccc(C(C)C)c(OCc2nnc(SCC(=O)Nc3ccc(Cl)cc3)n2Cc2ccccc2)c1
growth at 10 µM [1]: 93.2%
growth at 10 µM [2]: 97.5%
growth at 10 µM [3]: 71.9%
growth at 10 µM [4]: 105%
growth at 10 µM [5]: 17.7%
growth at 10 µM [6]: 52.9%
growth at 10 µM [7]: 71.9%
growth at 10 µM [8]: 83.9%
growth at 10 µM [9]: 69.6%
growth at 10 µM [10]: 101%
growth at 10 µM [11]: 89.7%
growth at 10 µM [12]: 99%
growth at 10 µM [13]: 85.4%
growth at 10 µM [14]: 27.9%
growth at 10 µM [15]: 88.1%
growth at 10 µM [16]: 90.5%
growth at 10 µM [17]: 90.4%
growth at 10 µM [18]: 33.4%
growth at 10 µM [19]: 67.3%
growth at 10 µM [20]: 81.2%
growth at 10 µM [21]: 69.4%
growth at 10 µM [22]: 53.6%
growth at 10 µM [23]: 63.9%
growth at 10 µM [24]: 75.5%
growth at 10 µM [25]: 72.5%
IC50 at 48 h [26]: > 100 µg/mL
selectivity ratio [27]: < 1
growth at 10 µM [28]: 73.7%
growth at 10 µM [29]: 94%
growth at 10 µM [30]: 38.9%
growth at 10 µM [31]: 88%
growth at 10 µM [32]: 70%

CC(=O)Nc1ccc(OCc2nnc(SCC(=O)Nc3ccc(Br)cc3)n2Cc2ccccc2)cc1
growth at 10 µM [1]: 92%
growth at 10 µM [2]: 28.9%
growth at 10 µM [3]: 87.1%
growth at 10 µM [4]: 98.4%
growth at 10 µM [5]: 74.3%
growth at 10 µM [6]: 53.2%
growth at 10 µM [7]: 54.2%
growth at 10 µM [8]: 63.8%
growth at 10 µM [9]: 70%
growth at 10 µM [10]: 101%
growth at 10 µM [11]: 85.6%
growth at 10 µM [12]: 43.5%
growth at 10 µM [13]: 92.8%
growth at 10 µM [14]: 78.5%
growth at 10 µM [15]: 80.2%
growth at 10 µM [16]: 69.8%
growth at 10 µM [17]: 71.2%
growth at 10 µM [18]: 101%
growth at 10 µM [19]: 84.8%
growth at 10 µM [20]: 90.3%
growth at 10 µM [21]: 83.2%
growth at 10 µM [22]: 52.8%
growth at 10 µM [23]: 102%
growth at 10 µM [24]: 97.9%
growth at 10 µM [25]: 81.2%
IC50 at 48 h [26]: > 100 µg/mL
selectivity ratio [27]: ≤ 1
growth at 10 µM [28]: 64.7%
growth at 10 µM [29]: 32.5%
growth at 10 µM [30]: 91.1%
growth at 10 µM [31]: 80.3%
growth at 10 µM [32]: 93.9%

Cc1ccc(C(C)C)c(OCc2nnc(SCC(=O)Nc3ccc(S(N)(=O)=O)cc3)n2Cc2ccccc2)c1
growth at 10 µM [1]: 99.4%
growth at 10 µM [2]: 78.4%
growth at 10 µM [3]: 94%
growth at 10 µM [4]: 89%
growth at 10 µM [5]: 76.4%
growth at 10 µM [6]: 66.1%
growth at 10 µM [7]: 31.1%
growth at 10 µM [8]: 68.2%
growth at 10 µM [9]: 55.5%
growth at 10 µM [10]: 70.6%
growth at 10 µM [11]: 73.8%
growth at 10 µM [12]: 87.3%
growth at 10 µM [13]: 89.5%
growth at 10 µM [14]: 50.6%
growth at 10 µM [15]: 70.7%
growth at 10 µM [16]: 50.3%
growth at 10 µM [17]: 75.3%
growth at 10 µM [18]: 88.8%
growth at 10 µM [19]: 41.1%
growth at 10 µM [20]: 79.1%
growth at 10 µM [21]: 90.1%
growth at 10 µM [22]: 42.7%
growth at 10 µM [23]: 74.7%
growth at 10 µM [24]: 86.2%
growth at 10 µM [25]: 89.3%
IC50 at 48 h [26]: > 100 µg/mL
selectivity ratio [27]: < 1
growth at 10 µM [28]: 45.2%
growth at 10 µM [29]: 51.2%
growth at 10 µM [30]: 92.3%
growth at 10 µM [31]: 66.6%
growth at 10 µM [32]: 72.4%
